Only some compounds are listed: those with a hit (about 12% of all), similar ones and a draw of the others.
Arbovirus anti – antivirals against arbovirus infection, primary screen, cell-based, full library, 10K replicate subset; arbovirus infection cell-based antiviral screen; inhibition, % at 10 µM; 0.37% of 200,000 active; in the data active = inhibition above about 30%
L major viab – Leishmania major promastigote growth inhibition, primary screen. Leishmania major promastigotes, resazurin fluorescence viability. inhibition, % at 10 µM. 9% of 200,000 active. AID 1063, 2008;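 note: promastigotes grown with compound for 44 hours at 28 °C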
PKD1 inh – inhibitors of human PKD1 kinase, biochemical, fluorescence polarization; PKD1 kinase fluorescence polarization assay; inhibition, % (no concentration beside the values); 0.056% of 200,000 active
CHOP inh – inhibitors of CHOP promoter induction, primary screen, cell-based, unfolded protein response, luciferase reporter; CHO-K1 CHOP-promoter luciferase, tunicamycin-induced, 15-18 h; inhibition, % at 10 µM; 3.8% of 220,000 active; AID 2732, 2010;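 active = compounds that reduced the stress-induced luciferase reporter signal by more than about 70% of percent inhibition, limit read from the data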
Rad51 HR inh – human RAD51 strand exchange inhibitors, primary screen, biochemical, fluorescence | DNA repair protein RAD51 homolog 1 (Homo sapiens), Q06609 | hRad51 DNA strand exchange, fluorescence dequenching | inhibition, % at 10 µM | 0.085% of 200,000 active | AID 1385, 2008;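 active = inhibition above 40% at the single screening dose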
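Material: human Rad51–ssDNA filaments; Probe or stimulus: labelled 47-mer dsDNA for strand exchange; Doses: single 10 µM dose; Incubation: 37 °C 15-min filament assembly, 30-min compound preincubation, 15-min exchange; Technique: FRET fluorescence dequenching, excitation 485 nm, emission 520 nm; Measure: Fluorescence-based percent inhibition, control- and blank-normalised; Benchmarks: plate control and blank wells.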
Wee1 stabilizer – Wee1 degradation inhibitors, primary screen, cell-based, HeLa, Wee1K328M-luciferase, luminescence; HeLa Luc-Wee1K328M stability; 100% = proteasome inhibitor MG132 effect; 1.2% of 220,000 active; Wee1-like protein kinase (Homo sapiens), P30291; reporter increase, % at 5 µM;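 active = activation above the mean of all tested compounds plus 3 SD, set per screening run, cut at about 8.8% in these data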;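 note: cells exposed to compound for 20 h before luminescence read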
Each line names hits and unclear results; the compound was inactive in the other large screens. Cut-off read from the data, not from the text of the source, unless noted: active = inhibition above about 50%; inactive = the rest.

O=S(=O)(Cc1ccccc1Cl)NCCc1ccccc1	none
CC(C)(C)c1ccc2c(c1)OC(C(=O)N/N=C/c1ccc([N+](=O)[O-])o1)CO2 (stereo unspecified)	none (no result: Arbovirus anti, L major viab, PKD1 inh)
Nc1ccc(NC(=O)NC2CCCCC2)cc1	none
O=C(OCC(=O)N1CCCC1=O)C1COc2ccccc2O1 (stereo unspecified)	none
Clc1cnc(N/N=C/c2ccco2)c(Cl)c1	L major viab 67.3
O=C(Cn1c(=O)oc2cc(S(=O)(=O)N3CCCC3)ccc21)NCc1ccc(F)cc1	L major viab 98
COc1cc(Br)cc(CN2CCN(C/C=C/c3ccccc3)CC2)c1O	L major viab 88
OCCNC(=S)NCc1ccccc1	none (no result: Arbovirus anti, L major viab, PKD1 inh)
OCCN1CCN(CCSc2ccccc2)CC1	L major viab 56
O=C(Nc1cccc(Cl)c1)Nc1nccs1	none
Clc1ccc(Cn2ncc3c(NCc4ccccc4)ncnc32)c(Cl)c1	CHOP inh 81 (no result: Rad51 HR inh)
c1ccc2oc(-c3ccc(Nc4nc(N5CCCCC5)nc(N5CCOCC5)n4)cc3)nc2c1	L major viab 74 (no result: Rad51 HR inh)
CN(C)CCNc1ccc(-c2nn(C)c(=O)c3ccccc23)cc1[N+](=O)[O-]	L major viab 90
CCc1ccc(N(C(=O)CCC(=O)Nc2cc(C)on2)C(C(=O)NC2CCCC2)c2ccco2)cc1 (stereo unspecified)	L major viab 96
O=S(=O)(c1cnc[nH]1)N1CCCCCC1	Wee1 stabilizer 13
CC1CCN(CCOCCOc2ccccc2Br)CC1	L major viab 82.2
Cc1cccc(C)c1NC(=O)CSc1nc(COc2ccccc2)nc2ccccc12	CHOP inh 88
Cc1cc(C)nc(N2CCCC(C(=O)NC(C)C)C2)n1 (stereo unspecified)	none
CCCC(=O)Nc1nc(C)c(-c2csc(Nc3cc(OC)ccc3OC)n2)s1	none
CCOC(=O)c1[nH]ncc1CN1CCCC(C(=O)c2cccc(OC(C)C)c2)C1 (stereo unspecified)	none
COc1ccc(CCN2CNc3c(c(=O)n(C)c(=O)n3C)C2)cc1	none
COC(=O)C1=C(C)N(CCc2c[nH]c3ccc(OC)cc23)C(=O)C1	none
CCOc1cc(/C=N/NS(=O)(=O)c2ccccc2)ccc1OS(=O)(=O)c1ccc(C)cc1	CHOP inh 87
CCN(CC)c1nc2ccccc2c(N)c1-c1ccccc1	L major viab 100.3
O=C(c1ccc(S(=O)(=O)c2cccc(Cl)c2)c([N+](=O)[O-])c1)N1CCN(Cc2ccccc2)CC1	none
CS(=O)(=O)c1ccc(Cl)c(NC(=O)C2CC(=O)N(Cc3ccccc3)C2)c1 (stereo unspecified)	none
CN1CCN(C(=O)N2c3ccccc3C=Cc3ccccc32)CC1	none
COC(=O)C(NC(=O)COc1ccccc1)(Nc1nc2c(s1)CCCC2)C(F)(F)F (stereo unspecified)	L major viab 65
Cc1c(C(=O)OCC(=O)NCC2CCCO2)cccc1[N+](=O)[O-] (stereo unspecified)	none
O=C(COc1cc(Cl)c(Cl)cc1Cl)Nc1ccc([N+](=O)[O-])cc1Cl	none (no result: Arbovirus anti, L major viab, PKD1 inh)
CCn1cc(C(=O)OCC(=O)c2ccc(Cl)cc2)c(=O)c2ccc(C)nc21	none
O=C(N/N=C/C(Br)=C/c1ccccc1)c1n[nH]c2c1CCC2	L major viab 98 (no result: CHOP inh)
NC(=O)C1=C[C@@H](c2ccc(C(F)(F)F)cc2)C[C@@H](OCCCCO)O1	none
C=C(C)[C@@H]1CC=C(CN2CCC(CCOC)(C(=O)OCC)CC2)CC1	L major viab 79
COc1ccccc1NC(=O)CN1CC(=O)Nc2ccccc21	none
CCc1nc(C)cn1S(=O)(=O)c1cc(Br)ccc1OC	L major viab 67
COCC1CCCN(Cc2cn(Cc3ccccc3)nc2-c2cc3ccccc3o2)C1 (stereo unspecified)	L major viab 64 (no result: Rad51 HR inh)
Cc1cc(C)cc(C(=O)N2CC(=O)Nc3ccccc32)c1	none (no result: CHOP inh)
